# Reference: ChEMBL document CHEMBL4689842, “EUbOPEN Chemogenomics Library wave 1” (2021)
# Columns and labels:
# Format in all cases: toxicity, cell-based
# HEK-293T = assay: Incucyte cell viability with HEK293T; conditions: human, 10 µM, compound concentration 10 uM; note: filed as whole numbers so only -1 and 0 and 1 occur
# Fibroblast = assay: Incucyte cell viability with human fibroblast; conditions: 10 µM, compound concentration 10 uM; note: filed as whole numbers so only -1 and 0 and 1 occur
# U2OS [1] = assay: Incucyte cell viability with U2OS; conditions: human, 10 µM, compound concentration 10 uM; note: filed as whole numbers so only -1 and 0 and 1 occur
# U2OS [2] = assay: Multiplex assay against U2OS; conditions: human
# Method in brief: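 Live cells were stained at seeding with Hoechst33342, BioTracker Green Microtubule Cytoskeleton Dye, MitoTracker Red and Annexin V Alexa Fluor 680, then imaged on a CQ1 microscope at 37°C and 5% CO2 after compound addition. CellPathfinder machine-learning gating split cells into Hoechst high-intensity objects or normal cells. Normal cells were split into healthy, pyknosed or fragmented nuclei, and pyknosed cells into mitotic or apoptotic. Tubulin, mitochondrial-mass and membrane-permeability phenotypes are per cents of healthy-nucleus cells.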
# [3] = 6 h, replicate number 1, timepoint 6 hours
# [4] = 12 h, replicate number 1, timepoint 12 hours
# [5] = 18 h, replicate number 1, timepoint 18 hours
# [6] = 24 h, replicate number 1, timepoint 24 hours
# [7] = 0 h, replicate number 2, timepoint 0 hours
# [8] = 12 h, 1 µM, compound concentration 1 uM, replicate 1
# [9] = 12 h, 1 µM, compound concentration 1 uM, replicate 2
# [10] = 12 h, 10 µM, compound concentration 10 uM, replicate 1
# [11] = 12 h, 10 µM, compound concentration 10 uM, replicate 2
# [12] = 24 h, 1 µM, compound concentration 1 uM, replicate 1
# [13] = 24 h, 1 µM, compound concentration 1 uM, replicate 2
# [14] = 24 h, 10 µM, compound concentration 10 uM, replicate 1
# [15] = 24 h, 10 µM, compound concentration 10 uM, replicate 2
# [16] = 48 h, 1 µM, compound concentration 1 uM, replicate 1
# [17] = 48 h, 1 µM, compound concentration 1 uM, replicate 2
# [18] = 48 h, 10 µM, compound concentration 10 uM, replicate 1
# [19] = 48 h, 10 µM, compound concentration 10 uM, replicate 2
smiles,measurement,setting,value
CCCc1cc(C)[nH]c(=O)c1CNC(=O)c1cc(-c2ccc(N3CCN(C(C)C)CC3)nc2)cc2c1cnn2C(C)C,Growth Rate,HEK-293T; [3],0
same,Growth Rate,HEK-293T; [4],0
same,Growth Rate,HEK-293T; [5],0
same,Growth Rate,HEK-293T; [6],0
same,Growth Rate,Fibroblast; [7],0
same,Growth Rate,Fibroblast; [3],0
same,Growth Rate,Fibroblast; [4],0
same,Growth Rate,"Fibroblast; 12 h, replicate number 2, timepoint 12 hours",1
same,Growth Rate,Fibroblast; [5],0
same,Growth Rate,Fibroblast; [6],0
same,Growth Rate,U2OS [1]; [7],0
same,Growth Rate,U2OS [1]; [3],1
same,Growth Rate,U2OS [1]; [4],1
same,Growth Rate,U2OS [1]; [5],0
same,Growth Rate,U2OS [1]; [6],0
same,Growth Rate,"U2OS [1]; 24 h, replicate number 2, timepoint 24 hours",1
same,Population Apoptotic (%),U2OS [2]; [8],64%
same,Population Fragmented Nuclei (%),U2OS [2]; [8],21%
same,Population Healthy Nuclei (%),U2OS [2]; [8],53%
same,Population Hoechst High Intensity Objects (%),U2OS [2]; [8],15%
same,Population Membrane Permeable-Phenotype (%),U2OS [2]; [8],13%
same,Population Mitochondria Different-Phenotype (%),U2OS [2]; [8],81%
same,Population Mitotic Cells (%),U2OS [2]; [8],35%
same,Population Normal (%),U2OS [2]; [8],84%
same,Population Pyknosed Nuclei (%),U2OS [2]; [8],24%
same,Population Tubulin-Different-Phenotype (%),U2OS [2]; [8],81%
same,Total Cell Count,U2OS [2]; [8],124
same,Population Apoptotic (%),U2OS [2]; [9],20%
same,Population Fragmented Nuclei (%),U2OS [2]; [9],19%
same,Population Healthy Nuclei (%),U2OS [2]; [9],70%
same,Population Hoechst High Intensity Objects (%),U2OS [2]; [9],10%
same,Population Membrane Permeable-Phenotype (%),U2OS [2]; [9],8%
same,Population Mitochondria Different-Phenotype (%),U2OS [2]; [9],91%
same,Population Mitotic Cells (%),U2OS [2]; [9],80%
same,Population Normal (%),U2OS [2]; [9],89%
same,Population Pyknosed Nuclei (%),U2OS [2]; [9],9%
same,Population Tubulin-Different-Phenotype (%),U2OS [2]; [9],94%
same,Total Cell Count,U2OS [2]; [9],56
same,Population Apoptotic (%),U2OS [2]; [10],70%
same,Population Fragmented Nuclei (%),U2OS [2]; [10],24%
same,Population Healthy Nuclei (%),U2OS [2]; [10],49%
same,Population Hoechst High Intensity Objects (%),U2OS [2]; [10],8%
same,Population Membrane Permeable-Phenotype (%),U2OS [2]; [10],64%
same,Population Mitotic Cells (%),U2OS [2]; [10],29%
same,Population Normal (%),U2OS [2]; [10],91%
same,Population Pyknosed Nuclei (%),U2OS [2]; [10],26%
same,Population Tubulin-Different-Phenotype (%),U2OS [2]; [10],98%
same,Total Cell Count,U2OS [2]; [10],82
same,Population Apoptotic (%),U2OS [2]; [11],85%
same,Population Fragmented Nuclei (%),U2OS [2]; [11],13%
same,Population Healthy Nuclei (%),U2OS [2]; [11],47%
same,Population Hoechst High Intensity Objects (%),U2OS [2]; [11],5%
same,Population Membrane Permeable-Phenotype (%),U2OS [2]; [11],79%
same,Population Mitochondria Different-Phenotype (%),U2OS [2]; [11],100%
same,Population Mitotic Cells (%),U2OS [2]; [11],14%
same,Population Normal (%),U2OS [2]; [11],94%
same,Population Pyknosed Nuclei (%),U2OS [2]; [11],38%
same,Population Tubulin-Different-Phenotype (%),U2OS [2]; [11],100%
same,Total Cell Count,U2OS [2]; [11],57
same,Population Apoptotic (%),U2OS [2]; [12],71%
same,Population Fragmented Nuclei (%),U2OS [2]; [12],18%
same,Population Healthy Nuclei (%),U2OS [2]; [12],60%
same,Population Hoechst High Intensity Objects (%),U2OS [2]; [12],13%
same,Population Membrane Permeable-Phenotype (%),U2OS [2]; [12],20%
same,Population Mitochondria Different-Phenotype (%),U2OS [2]; [12],89%
same,Population Mitotic Cells (%),U2OS [2]; [12],28%
same,Population Normal (%),U2OS [2]; [12],86%
same,Population Pyknosed Nuclei (%),U2OS [2]; [12],21%
same,Population Tubulin-Different-Phenotype (%),U2OS [2]; [12],79%
same,Total Cell Count,U2OS [2]; [12],132
same,Population Apoptotic (%),U2OS [2]; [13],33%
same,Population Fragmented Nuclei (%),U2OS [2]; [13],20%
same,Population Healthy Nuclei (%),U2OS [2]; [13],51%
same,Population Hoechst High Intensity Objects (%),U2OS [2]; [13],10%
same,Population Membrane Permeable-Phenotype (%),U2OS [2]; [13],10%
same,Population Mitochondria Different-Phenotype (%),U2OS [2]; [13],78%
same,Population Mitotic Cells (%),U2OS [2]; [13],66%
same,Population Normal (%),U2OS [2]; [13],90%
same,Population Pyknosed Nuclei (%),U2OS [2]; [13],27%
same,Population Tubulin-Different-Phenotype (%),U2OS [2]; [13],82%
same,Total Cell Count,U2OS [2]; [13],53
same,Population Apoptotic (%),U2OS [2]; [14],88%
same,Population Fragmented Nuclei (%),U2OS [2]; [14],23%
same,Population Healthy Nuclei (%),U2OS [2]; [14],36%
same,Population Membrane Permeable-Phenotype (%),U2OS [2]; [14],80%
same,Population Mitotic Cells (%),U2OS [2]; [14],11%
same,Population Pyknosed Nuclei (%),U2OS [2]; [14],39%
same,Total Cell Count,U2OS [2]; [14],75
same,Population Apoptotic (%),U2OS [2]; [15],91%
same,Population Fragmented Nuclei (%),U2OS [2]; [15],8%
same,Population Healthy Nuclei (%),U2OS [2]; [15],48%
same,Population Hoechst High Intensity Objects (%),U2OS [2]; [15],9%
same,Population Membrane Permeable-Phenotype (%),U2OS [2]; [15],85%
same,Population Mitochondria Different-Phenotype (%),U2OS [2]; [15],100%
same,Population Mitotic Cells (%),U2OS [2]; [15],8%
same,Population Normal (%),U2OS [2]; [15],90%
same,Population Pyknosed Nuclei (%),U2OS [2]; [15],42%
same,Population Tubulin-Different-Phenotype (%),U2OS [2]; [15],100%
same,Total Cell Count,U2OS [2]; [15],60
same,Population Apoptotic (%),U2OS [2]; [16],70%
same,Population Fragmented Nuclei (%),U2OS [2]; [16],23%
same,Population Healthy Nuclei (%),U2OS [2]; [16],56%
same,Population Hoechst High Intensity Objects (%),U2OS [2]; [16],10%
same,Population Membrane Permeable-Phenotype (%),U2OS [2]; [16],18%
same,Population Mitochondria Different-Phenotype (%),U2OS [2]; [16],83%
same,Population Mitotic Cells (%),U2OS [2]; [16],29%
same,Population Normal (%),U2OS [2]; [16],89%
same,Population Pyknosed Nuclei (%),U2OS [2]; [16],20%
same,Population Tubulin-Different-Phenotype (%),U2OS [2]; [16],77%
same,Total Cell Count,U2OS [2]; [16],142
same,Population Apoptotic (%),U2OS [2]; [17],46%
same,Population Fragmented Nuclei (%),U2OS [2]; [17],22%
same,Population Healthy Nuclei (%),U2OS [2]; [17],59%
same,Population Hoechst High Intensity Objects (%),U2OS [2]; [17],12%
same,Population Membrane Permeable-Phenotype (%),U2OS [2]; [17],27%
same,Population Mitochondria Different-Phenotype (%),U2OS [2]; [17],72%
same,Population Mitotic Cells (%),U2OS [2]; [17],53%
same,Population Normal (%),U2OS [2]; [17],87%
same,Population Pyknosed Nuclei (%),U2OS [2]; [17],18%
same,Population Tubulin-Different-Phenotype (%),U2OS [2]; [17],74%
same,Total Cell Count,U2OS [2]; [17],65
same,Population Apoptotic (%),U2OS [2]; [18],95%
same,Population Fragmented Nuclei (%),U2OS [2]; [18],26%
same,Population Healthy Nuclei (%),U2OS [2]; [18],15%
same,Population Hoechst High Intensity Objects (%),U2OS [2]; [18],14%
same,Population Membrane Permeable-Phenotype (%),U2OS [2]; [18],89%
same,Population Mitochondria Different-Phenotype (%),U2OS [2]; [18],100%
same,Population Mitotic Cells (%),U2OS [2]; [18],4%
same,Population Normal (%),U2OS [2]; [18],85%
same,Population Pyknosed Nuclei (%),U2OS [2]; [18],57%
same,Population Tubulin-Different-Phenotype (%),U2OS [2]; [18],100%
same,Total Cell Count,U2OS [2]; [18],95
same,Population Apoptotic (%),U2OS [2]; [19],100%
same,Population Fragmented Nuclei (%),U2OS [2]; [19],13%
same,Population Healthy Nuclei (%),U2OS [2]; [19],37%
same,Population Hoechst High Intensity Objects (%),U2OS [2]; [19],16%
same,Population Membrane Permeable-Phenotype (%),U2OS [2]; [19],96%
same,Population Mitotic Cells (%),U2OS [2]; [19],0%
same,Population Normal (%),U2OS [2]; [19],83%
same,Population Pyknosed Nuclei (%),U2OS [2]; [19],49%
same,Total Cell Count,U2OS [2]; [19],82
